In ChEMBL document CHEMBL3994590, “In vitro activity and mode of action of distamycin analogues against African trypanosomes” (Eur J Med Chem, 2017):
Calls of active or inactive are those of the source. The calls are words filed in the database; no cut-off is given here.

Legend:
[1] = system: Trypanosoma cruzi; assay: Inhibition of Trypanosoma cruzi recombinant trypanothione synthetase using GSH/spermididine as substrate assessed as residual activity by measuring phosphate release from ATP at 30 uM after 15 mins by Biomol Green reagent based assay relative to control
[2] = system: Trypanosoma brucei brucei; assay: Inhibition of Trypanosoma brucei brucei recombinant trypanothione synthetase using GSH/spermididine as substrate assessed as residual activity by measuring phosphate release from ATP at 30 uM after 15 mins by Biomol Green reagent based assay relative to control
[3] = system: Trypanosoma brucei brucei; assay: Antitrypanosomal activity against Trypanosoma brucei brucei 427 bloodstream forms at 5 uM after 24 hrs by propidium iodide dye based flow cytometry; assay type: functional; details: for inhibition of growth at 5 µM: Trypanosoma brucei, 427, 24 h, read-out: GI
Summary of the method: (§1)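 Bloodstream T. b. brucei 427 grown in HMI-9 with 10% FBS, penicillin/streptomycin, 37 °C, 5% CO2. Exponential-phase cells seeded at 5x10^5/mL; compounds added from DMSO stocks, 1% v/v DMSO final. […] Exposure 24 h, then diluted into PBS/1% glucose with 2 µg/mL PI and counted by flow cytometry. Viability given as % of DMSO-treated cell count.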

[4] = system: Leishmania infantum; assay: Inhibition of Leishmania infantum recombinant trypanothione synthetase using GSH/spermididine as substrate assessed as residual activity by measuring phosphate release from ATP at 30 uM after 15 mins by Biomol Green reagent based assay relative to control
[5] = system: Trypanosoma brucei brucei; assay: (§2) Antitrypanosomal activity against Trypanosoma brucei brucei 427 bloodstream forms assessed as induction of membrane damage at 310 nM after 3 hrs by propidium iodide dye based flow cytometry relative to control; assay type: functional
[6] = system: Trypanosoma brucei brucei; assay: Antitrypanosomal activity against Trypanosoma brucei brucei 427 bloodstream forms assessed as decrease in parasite levels with discrete lysosomal signal at 0.31 uM preincubated for 30 mins followed by addition of Lysotracker red DND-99 further incubated for 30 mins and measured by epifluorescence microscopy relative to control; assay type: functional
[7] = system: Trypanosoma brucei brucei; assay: Antitrypanosomal activity against Trypanosoma brucei brucei 427 bloodstream forms assessed as induction of mitochondrial damage at 0.31 uM preincubated for 30 mins followed by addition of Mitotracker red CM-H2XRos further incubated for 30 mins and measured by epifluorescence microscopy; assay type: functional
Summary of the method: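 Strain 427 at 1x10^6/mL treated with 0.31 µM test compound for 30 min. MitoTracker Red CM-H2XRos then added at 250 nM for 30 min more. Cells centrifuged, PBS-washed, fixed in 4% paraformaldehyde for 18 min, mounted with DAPI. Mitochondrial morphology and staining intensity compared with 1% DMSO-treated cells by fluorescence microscopy.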

[8] = system: Trypanosoma brucei brucei; assay: (§3) Antitrypanosomal activity against Trypanosoma brucei brucei 427 bloodstream forms infected CHO-K1 cells expressing redox biosensor hGrx-roGFP2 assessed as induction of hGrx-roGFP2 oxidation at 77.5 to 310 nM after 1 hr by flow cytometric method; assay type: functional
Summary of the method: (§4)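 Parasites induced with oxytetracycline for 24 h, then moved to 1x10^6/200 µL without inducer. Treated in triplicate for 1 h at 37 °C with 78–310 nM test compound, 1 mM menadione, 15 µM nifurtimox, 1 mM DTT or 1% DMSO. Half then given 1 mM DTT for 30 min more. PI at 2 µg/mL added; biosensor read at 488/530 nm in PI-negative cells only, as % reduction relative to DMSO.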

[9] = system: Trypanosoma brucei brucei; assay: (§5) Antitrypanosomal activity against Trypanosoma brucei brucei 427 bloodstream forms infected CHO-K1 cells expressing redox biosensor rxYFP assessed as induction of rxYFP oxidation at 10 uM preincubated for 1 hr followed by DTT addition measured after 30 mins by propidium iodide based flow cytometry relative to control; assay type: functional
Summary of the method: (§6)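 CHO-K1 cells expressing rxYFP in DMEM with 10% FCS, given 400 µg/mL zeocin 48 h before the assay. Trypsinized cells seeded at 8x10^5/mL and treated in triplicate for 1 h at 37 °C with 1, 5 or 10 µM test compound, 1 mM menadione, H2O2 or DTT, or 1% DMSO. Some wells then given 1 mM DTT for 30 min. PI-negative cells analysed by flow cytometry (488/530 nm), as % reduction relative to DMSO.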

[10] = system: Trypanosoma brucei brucei; assay: Antitrypanosomal activity against Trypanosoma brucei brucei 427 bloodstream forms after 24 hrs by propidium iodide dye based flow cytometry; assay type: functional; details: Trypanosoma brucei, 427, 24 h; summary of the method: as §1
[11] = system: Trypanosoma brucei brucei; assay: Antitrypanosomal activity against Trypanosoma brucei brucei 427 bloodstream forms assessed as induction of membrane damage at 155 nM after 2 to 4 hrs by propidium iodide dye based flow cytometry; assay type: functional
Summary of the method: (§7)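 Bloodstream strain 427 at 5x10^5/mL in triplicate, exposed to 310, 155 or 77.5 nM, 0.001% v/v Triton X-100, 15 µM nifurtimox or 1% v/v DMSO. Incubated 0.5, 1, 2 or 4 h, then diluted into PBS/1% glucose. PI added at 2 µg/mL just before flow cytometry. Result is % PI-positive cells, mean ± SD (n=3), with one-way ANOVA and Dunnett's test against DMSO.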

[12] = system: Trypanosoma brucei brucei; assay: as §3, with “preincubated for” for “after”, “hr followed by DTT addition measured after 30 mins” for “hr”; assay type: functional; summary of the method: as §4
[13] = system: Trypanosoma brucei brucei; assay: Antitrypanosomal activity against Trypanosoma brucei brucei 427 bloodstream forms assessed as membrane damage in presence of bipyridine at 0.31 uM after 2 hr by propidium iodide staining-based flow cytometry
[14] = system: Trypanosoma brucei brucei; assay: Antitrypanosomal activity against Trypanosoma brucei brucei 427 bloodstream forms assessed as increase in intracellular free iron level at 3.1 uM after 1 hr by PhenGreen SK diacetate reagent based flow cytometry; assay type: functional
Summary of the method: (§8)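 Strain 427 at 2x10^6/mL in triplicate with 3.1 µM test compound, with or without 10 or 100 µM deferoxamine or bipyridine; 1% DMSO control. After 40 min at 37 °C/5% CO2, PhenGreen SK diacetate added at 10 µM for 20 min more. Cells diluted in PBS/1% glucose and probe fluorescence (ex 488 nm) read by flow cytometry; mean ± SD (n=3).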

[15] = system: Trypanosoma brucei brucei; assay: Antitrypanosomal activity against Trypanosoma brucei brucei 427 bloodstream forms assessed as induction of membrane damage at 77.5 to 310 nM by propidium iodide dye based flow cytometry; assay type: functional; details: TDE = time-dependent effect; summary of the method: as §7
[16] = Selectivity index, ratio of EC50 for murine macrophage J774 cells to EC50 for Trypanosoma brucei brucei 427 bloodstream forms; assay type: toxicity; details: mouse; read-out: Ratio EC50
[17] = system: Trypanosoma brucei brucei; assay: Antitrypanosomal activity against Trypanosoma brucei brucei 427 bloodstream forms infected CHO-K1 cells expressing redox biosensor rxYFP assessed as induction of rxYFP oxidation at 1 to 10 uM after 1 hr by propidium iodide based flow cytometry relative to control; assay type: functional; summary of the method: as §6
[18] = system: Trypanosoma brucei brucei; assay: as §2, with “nM parasite preincubated with 125 to 500 uM DFO for 3 hrs followed by test compound addition measured” for “nM”; assay type: functional
Summary of the method: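 Strain 427 at 1x10^6/mL in triplicate at 37 °C. Arm A: 0.31 µM test compound with 100 µM DFO or bipyridine for 2 h. Arm B: DFO at 125–500 µM for 3 h, then 0.31 µM test compound for a further 3 h. Membrane integrity read by PI staining and flow cytometry; mean ± SD (n=3).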

[19] = system: Trypanosoma brucei brucei; assay: Antitrypanosomal activity against Trypanosoma brucei brucei 427 bloodstream forms assessed as induction of membrane damage at 310 nM after 1 hr by propidium iodide dye based flow cytometry; assay type: functional; summary of the method: as §7
[20] = system: Trypanosoma brucei brucei; assay: Antitrypanosomal activity against Trypanosoma brucei brucei 427 bloodstream forms assessed as induction of membrane damage at 310 nM after 2 to 4 hrs by propidium iodide dye based flow cytometry; assay type: functional; summary of the method: as §7
[21] = system: Trypanosoma brucei brucei; assay: Antitrypanosomal activity against Trypanosoma brucei brucei 427 bloodstream forms assessed as increase in intracellular free iron level at 3.1 uM co-incubated with bipyridine for 1 hr by PhenGreen SK diacetate reagent based flow cytometry
[22] = system: Trypanosoma brucei brucei; assay: Antitrypanosomal activity against Trypanosoma brucei brucei 427 bloodstream forms assessed as increase in intracellular free iron level at 3.1 uM co-incubated with DFO after 1 hr by PhenGreen SK diacetate reagent based flow cytometry; assay type: functional, cell-based; summary of the method: as §8
[23] = system: Trypanosoma brucei brucei; assay: Antitrypanosomal activity against Trypanosoma brucei brucei 427 bloodstream forms assessed as induction of membrane damage at 310 nM after 2 hrs by propidium iodide dye based flow cytometry relative to control; assay type: functional; summary of the method: as §7
[24] = system: Trypanosoma brucei brucei; assay: Antitrypanosomal activity against Trypanosoma brucei brucei 427 bloodstream forms infected CHO-K1 cells expressing redox biosensor hGrx-roGFP2 assessed as induction of hGrx-roGFP2 oxidation at 1 mM after 1 hr by flow cytometric method; assay type: functional; summary of the method: as §4
[25] = system: Trypanosoma brucei brucei; assay: as §5, with “1 mM” for “10 uM”; assay type: functional; summary of the method: as §6
[26] = system: Trypanosoma brucei brucei; assay: Antitrypanosomal activity against Trypanosoma brucei brucei 427 bloodstream forms infected CHO-K1 cells expressing redox biosensor rxYFP assessed as induction of rxYFP oxidation at 1 mM after 1 hr by propidium iodide based flow cytometry relative to control; assay type: functional; summary of the method: as §6
[27] = system: Trypanosoma brucei brucei; assay: Antitrypanosomal activity against Trypanosoma brucei brucei 427 bloodstream forms infected CHO-K1 cells expressing redox biosensor hGrx-roGFP2 assessed as induction of hGrx-roGFP2 oxidation at 1 mM preincubated for 1 hr followed by DTT addition measured after 30 mins by flow cytometric method; assay type: functional; summary of the method: as §4
[28] = system: Trypanosoma brucei brucei; assay: Antitrypanosomal activity against Trypanosoma brucei brucei 427 bloodstream forms at 30 uM after 24 hrs by propidium iodide dye based flow cytometry; assay type: functional; summary of the method: as §1

Activity [1]	Activity [2]	Activity [4]	EC50 [10]	SMILES	selectivity ratio [16]	further results
99%	108%	102%		CC(=O)Nc1nc(C(=O)Nc2nc(C(=O)O)cs2)cs1		inhibition of growth at 5 µM [3]: 20%
126%	120%	106%	0.31 µM	CCOC(=O)c1csc(NC(=O)c2csc(NC(=O)c3csc(NC(=O)OC(C)(C)C)n3)n2)n1	16.5	Activity [5]: 80%; fold change (FC) [6]: >3; Activity [7]: inactive; Activity [8]: 10%; Activity [9]: inactive; Activity [11]: Active; Activity [12]: inactive; Activity [13]: 47%; Activity [14]: 50%; Activity [15]: Tde; Activity [17]: 10%; Activity [18]: 40 - 67%; Activity [19]: 10%; Activity [20]: 80 - 90%; Activity [21]: inactive; Activity [22]: inactive; Activity [23]: 87%
				O[C@H](CS)[C@H](O)CS		Activity [24]: inactive
96.2%	100%	99.8%	5.5 µM	CCOC(=O)c1csc(NC(=O)c2csc(NC(=O)c3csc(N)n3)n2)n1	19.6	
104%	96.6%	102%		Cc1nc(C(=O)Nc2nc(C(=O)O)cs2)cs1		inhibition of growth at 5 µM [3]: 8.1%
	49.4%	57.1%		CNCCNC(=O)CN1C(=O)Cc2c([nH]c3ccc(Br)cc23)-c2ccc(Cl)cc21		
			15 µM	CC1CS(=O)(=O)CCN1/N=C/c1ccc([N+](=O)[O-])o1 (stereo not drawn) [NIFURTIMOX]	10	
				CC1=CC(=O)c2ccccc2C1=O [MENADIONE]		Activity [25]: inactive; Activity [26]: 70%; Activity [27]: inactive; Activity [24]: 21%
64.9%				O=c1[nH]c2cc3no[n+]([O-])c3cc2[nH]1		
105%	100%	89.9%		CC(C)(C)OC(=O)Nc1nc(C(=O)Nc2nc(C(=O)O)cs2)cs1		inhibition of growth at 5 µM [3]: 10.8%
102%	112%	110%	5 µM	CCOC(=O)c1csc(NC(=O)c2csc(NC(=O)c3csc(C)n3)n2)n1	10.5	
98.1%	102%	82.8%	9.6 µM	CCOC(=O)c1csc(NC(=O)c2csc(NC(C)=O)n2)n1	7.4	
96.4%	111%	102%	13.7 µM	CCOC(=O)c1csc(NC(=O)c2csc(NC(=O)OC(C)(C)C)n2)n1	3.5	
102%	103%	83.6%		CC(=O)Nc1nc(C(=O)Nc2nc(C(=O)Nc3nc(C(=O)O)cs3)cs2)cs1		Activity [28]: inactive; growth inhibition (GI) [3]: inactive
96.3%	93.7%	105%	5.4 µM	CCOC(=O)c1csc(NC(=O)c2csc(NC(=O)c3csc(NC(C)=O)n3)n2)n1	29.1	
99.7%	95.2%	98.5%		CCOC(=O)c1csc(NC(=O)c2csc(C)n2)n1		growth inhibition (GI) [3]: inactive
112%	112%	116%		CC(C)(C)OC(=O)Nc1nc(C(=O)Nc2nc(C(=O)Nc3nc(C(=O)O)cs3)cs2)cs1		inhibition of growth at 5 µM [3]: 22.7%
				OO [HYDROGEN PEROXIDE]		Activity [25]: inactive; Activity [26]: 25%
97.5%	111%	89.5%		CCOC(=O)c1csc(NC(=O)c2csc(N)n2)n1		inhibition of growth at 5 µM [3]: 25.6%
